Substitutions are numbered along the chain they refer to. Entries after “also recorded” stand apart in the source; their conditions may differ.
Key:
dorsal horn neurons = assay: Spinal cord slice electrophysiology; type: cell-based, rat; conditions: for increase in eEPSC amplitude from baseline: reversal of the ADO tone; for sEPSC frequency and amplitude: nerve-injured rats, superfusion, reversed by DPCPX, n=8
Procedure, shortened: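 Parasagittal lumbar cord slices (340 μm) from PNL and sham Sprague-Dawley rats, 9-15 weeks, cut in ice-cold sucrose ACSF and superfused at 2 ml/min, 34°C. Whole-cell voltage clamp at −70 mV in lamina I-II neurons; Cs-based internal with QX-314. eEPSCs evoked by dorsal root stimulation (C and A fibre) with gabazine 10 μM and strychnine 0.5 μM. Test compound superfused after stable baseline, then 1 μM DPCPX.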

nerve-injured rats [1] = assay: Conditioned place preference; type: in vivo, rat; conditions: intrathecal; for time spent in the drug paired chamber: nerve-injured rats, n=8
Procedure, shortened: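 Male and female Sprague-Dawley rats, 10-16 weeks, with partial sciatic nerve ligation and lumbar intrathecal catheters. Three-chamber box; pre-conditioning began 10 days post-surgery, excluding rats spending >80% of time in one chamber. Vehicle (DMSO/saline 60:40 or saline) was paired with one chamber in the morning and intrathecal drug with the opposite chamber 4 h later, counterbalanced. Rats were recorded 15 min with free access 20 h later; n = 8/group; morphine positive control.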

rats = assay: Rotarod; type: in vivo, rat
[2] = target: A1R-rHDL particles with Gi2 heterotrimeric protein (Homo sapiens, UniProt P30542); assay: [3H]DPCPX dissociation at A1R-rHDL particles with saturating Gi2; type: binding; conditions: 30 μM MIPS521; saturating concentration of Gi2; SLV320 isotopic dilution
Chain of A1R-rHDL particles with Gi2 heterotrimeric protein (P62873 whole entry): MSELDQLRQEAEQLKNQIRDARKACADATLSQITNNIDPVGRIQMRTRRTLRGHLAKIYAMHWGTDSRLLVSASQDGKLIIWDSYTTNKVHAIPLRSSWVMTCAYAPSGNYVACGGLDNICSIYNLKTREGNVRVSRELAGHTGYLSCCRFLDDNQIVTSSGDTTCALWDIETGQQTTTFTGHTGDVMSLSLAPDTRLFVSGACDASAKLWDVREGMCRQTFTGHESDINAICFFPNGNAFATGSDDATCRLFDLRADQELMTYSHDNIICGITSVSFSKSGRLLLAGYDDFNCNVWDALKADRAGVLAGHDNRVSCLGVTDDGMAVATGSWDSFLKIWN
Chain of A1R-rHDL particles with Gi2 heterotrimeric protein (P59768 2-68, further chain): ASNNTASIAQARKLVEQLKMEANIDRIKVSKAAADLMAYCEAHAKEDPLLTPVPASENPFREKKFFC
Chain of A1R-rHDL particles with Gi2 heterotrimeric protein (P04899 2-355, further chain): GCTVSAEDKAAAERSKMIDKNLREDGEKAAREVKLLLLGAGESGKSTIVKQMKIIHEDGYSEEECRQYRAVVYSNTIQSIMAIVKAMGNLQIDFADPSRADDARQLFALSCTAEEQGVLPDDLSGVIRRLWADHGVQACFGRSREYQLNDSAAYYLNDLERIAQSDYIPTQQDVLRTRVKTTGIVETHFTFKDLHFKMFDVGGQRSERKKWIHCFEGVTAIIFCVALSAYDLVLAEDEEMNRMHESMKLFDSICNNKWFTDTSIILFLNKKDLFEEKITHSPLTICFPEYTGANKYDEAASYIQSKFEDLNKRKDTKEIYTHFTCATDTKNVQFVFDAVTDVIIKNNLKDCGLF
Chain of A1R-rHDL particles with Gi2 heterotrimeric protein (P30542 whole entry): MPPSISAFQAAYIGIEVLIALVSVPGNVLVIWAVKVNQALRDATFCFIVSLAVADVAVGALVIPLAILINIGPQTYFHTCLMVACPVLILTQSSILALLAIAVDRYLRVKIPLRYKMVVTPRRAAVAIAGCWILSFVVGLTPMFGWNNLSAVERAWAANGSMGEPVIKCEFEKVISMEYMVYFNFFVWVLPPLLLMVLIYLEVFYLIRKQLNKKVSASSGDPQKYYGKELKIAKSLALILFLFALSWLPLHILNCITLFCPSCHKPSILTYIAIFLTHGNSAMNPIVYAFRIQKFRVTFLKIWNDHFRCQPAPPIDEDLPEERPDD
Procedure, shortened: (§1)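 Purified A1R reconstituted into MSP1D1 nanodiscs (POPC:POPG 3:2; molar ratio 1:10:800) for 1 h at 4°C, then Bio-beads overnight; empty discs removed on anti-Flag resin. Particles ± Gi2 heterotrimer (1:50 molar) were equilibrated 1 h with 2 nM [3H]DPCPX ± 30 μM test compound. Dissociation started with excess SLV320, filtered on GF/C and counted. Fitted to mono-exponential decay; n = 3-5, duplicate.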

mutant A1R [3] = target: T1, mutant A1R (Homo sapiens, UniProt P30542, F275V); type: binding; conditions: F275^7.40V
T1 sequence (P30542 1-326 F275V): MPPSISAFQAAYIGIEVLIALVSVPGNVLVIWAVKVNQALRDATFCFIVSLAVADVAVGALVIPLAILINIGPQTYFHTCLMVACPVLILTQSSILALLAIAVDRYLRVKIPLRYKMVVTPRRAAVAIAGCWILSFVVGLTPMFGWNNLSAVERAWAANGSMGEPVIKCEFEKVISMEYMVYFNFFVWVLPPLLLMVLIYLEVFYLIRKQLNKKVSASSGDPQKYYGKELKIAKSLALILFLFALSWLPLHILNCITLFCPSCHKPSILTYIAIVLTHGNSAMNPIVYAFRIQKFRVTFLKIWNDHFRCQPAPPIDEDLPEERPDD

mutant A1R [4] = target: T2, mutant A1R (Homo sapiens, UniProt P30542, S246A); type: binding; conditions: S246^6.47A
T2 sequence (P30542 1-326 S246A): T1 sequence (P30542 1-326 F275V) with S246A, V275F

mutant A1R [5] = target: T3, mutant A1R (Homo sapiens, UniProt P30542, L276A); type: binding; conditions: L276^7.41A
T3 sequence (P30542 1-326 L276A): T1 sequence (P30542 1-326 F275V) with V275F, L276A

mutant A1R [6] = target: T4, mutant A1R (Homo sapiens, UniProt P30542, M283V); type: binding; conditions: M283^7.48V
T4 sequence (P30542 1-326 M283V): T1 sequence (P30542 1-326 F275V) with V275F, M283V

mutant A1R [7] = target: T5, mutant A1R (Homo sapiens, UniProt P30542, L242A/L245A); type: binding; conditions: alanine mutation of both L242^6.43 and L245^6.46
T5 sequence (P30542 1-326 L242A/L245A): T1 sequence (P30542 1-326 F275V) with L242A, L245A, V275F

mutant A1R [8] = type: binding, human; conditions: bulkier side chains at position 7.44 (G279^7.44)
rat atrial beat rate = assay: Isolated rat atrial experiments; conditions: isolated rat atria, concentration-response
Stability in rat plasma = type: in vitro ADME
[9] = Stability in human plasma; type: in vitro ADME
[10] = target: T6, A1R alone reconstituted in rHDL (Homo sapiens, UniProt P30542); assay: [3H]DPCPX dissociation at A1R-rHDL particles, absence of G protein; type: binding; conditions: 30 μM MIPS521, SLV320 isotopic dilution
T6 sequence (P30542 1-326): T1 sequence (P30542 1-326 F275V) with V275F
Procedure, shortened: as §1

nerve-injured rats [11] = type: in vivo, rat; conditions: intrathecal
Procedure, shortened: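 Sciatic nerve partially ligated (one third to one half) under isoflurane; allodynia confirmed at day 14. Intrathecal catheters placed at day 12 in male and female Sprague-Dawley rats, 9-14 weeks. After baseline, blinded 10 μL dose (DMSO/saline 60:40) plus 25 μL saline flush. Von Frey filaments 0.52-14.8 g, up-down method, over a time course, including 1 h post-dose. n = 8-10; catheter placement checked with lignocaine.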

[12] = target: T7, human A1R expressed in CHO cells (Homo sapiens, UniProt P30542); type: cell-based
T7 sequence (P30542 1-326): T1 sequence (P30542 1-326 F275V) with V275F
Procedure, shortened: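 FlpIN-CHO cells stably expressing WT A1R, grown in DMEM with 20 mM HEPES, 5% FBS and hygromycin B; seeded at 20,000 cells/well overnight. At 37°C in HEPES-buffered saline with rolipram, pH 7.45: 30 min preincubation, 10 min test compound, then 3 μM forskolin ± increasing ADO for 30 min. Stopped with ice-cold ethanol; cAMP expressed as % of forskolin response.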

[13] = intrathecal, compared to vehicle controls, n=3-4
[14] = operational model, ADO, 3 μM forskolin

SMILES: CCCn1c(=O)c2[nH]c(C3CCCC3)nc2n(CCC)c1=O [DPCPX, reference compound]
- increase in eEPSC amplitude from baseline (dorsal horn neurons; nerve-injured animals): 19.7 ± 6.1%
- increase in eEPSC amplitude from baseline (dorsal horn neurons; sham controls): 7.89 ± 2.7%

SMILES: CN1CC[C@]23c4c5ccc(O)c4O[C@H]2[C@@H](O)C=C[C@H]3[C@H]1C5 [morphine, reference compound]
- time spent in the drug paired chamber (nerve-injured rats [1]; 10 μg): increased the time nerve-injured rats spent in the drug paired chamber
- rotarod latency to fall / motor function (rats; [13]): reduces rotarod latency to fall

SMILES: Nc1scc(-c2cc(C(F)(F)F)cc(C(F)(F)F)c2)c1C(=O)c1ccc(Cl)cc1 [MIPS521]
- time spent in the drug paired chamber (nerve-injured rats [1]; 10 μg): increased the time nerve-injured rats spent in the drug paired chamber
- spontaneous pain (nerve-injured rats [1]; lower dose than VCP171 (10 μg)): significantly reduced spontaneous pain
- effect on dissociation of pre-equilibrated [3H]DPCPX [2]: even more profound retardation
- change in PAM affinity (pKB) vs wild type (mutant A1R [3]): decrease in affinity
- change in PAM affinity (pKB) vs wild type (mutant A1R [4]): significant decrease in both PAM affinity and cooperativity
- change in binding cooperativity (log α) with NECA vs wild type (mutant A1R [4]): significant decrease in both PAM affinity and cooperativity
- change in PAM affinity (pKB) vs wild type (mutant A1R [5]): significantly decreased MIPS521 affinity
- change in PAM affinity (pKB) vs wild type (mutant A1R [6]): significantly reduced the affinity
- change in PAM affinity (pKB) vs wild type (mutant A1R [7]): no effect on affinity
- change in binding cooperativity (log α) with NECA vs wild type (mutant A1R [7]): significant decrease in PAM cooperativity
- change in PAM affinity (pKB) vs wild type (mutant A1R [8]): significant loss of both modulator affinity and cooperativity
- change in binding cooperativity (log α) with NECA vs wild type (mutant A1R [8]): significant loss of both modulator affinity and cooperativity
- rotarod latency to fall / motor function (rats; [13]): neither MIPS521 nor VCP171 affected motor function; also recorded: not significantly different to vehicle controls
- effect on rat atrial beat rate (rat atrial beat rate): minimal effect
- sEPSC frequency and amplitude (dorsal horn neurons): reduced
- pEC50 for reducing eEPSCs (dorsal horn neurons; spinal cord from nerve-injured animals, n=4-12): 6.9 ± 0.4
- stability in plasma (Stability in rat plasma; 4-hour incubation period): stable
- stability in plasma ([9]; 4-hour incubation period): stable
- effect on dissociation of pre-equilibrated [3H]DPCPX [10]: no effect
- mechanical hyperalgesia (paw withdrawal threshold) (nerve-injured rats [11]; compared with VCP171): reversed the mechanical hyperalgesia at lower concentrations than VCP171
- affinity for the A1R allosteric site, pKB ([12]; operational model of allosterism and agonism, ADO, 3 μM forskolin, n=3): 4.95 ± 0.40
- positive cooperativity with ADO, Log αβ [12, 14]: 1.81 ± 0.53
- direct allosteric agonism / signaling efficacy, Log τB ([12]; operational model, recombinant CHO cells): 0.96 ± 0.34

SMILES: Nc1scc(-c2cccc(C(F)(F)F)c2)c1C(=O)c1ccccc1 [VCP171, (2-amino-4-(3-(trifluoromethyl)phenyl)thiophen-3-yl)(phenyl)methanone]
- spontaneous pain (nerve-injured rats [1]; 30 μg (highest dose)): reduced spontaneous pain
- time spent in the drug paired chamber (nerve-injured rats [1]; 30 μg): increased the time nerve-injured rats spent in the drug paired chamber
- rotarod latency to fall / motor function (rats; both, Sprague Dawley, rat, in vivo): neither MIPS521 nor VCP171 affected motor function
- rotarod latency to fall / motor function (rats; rat, in vivo): not significantly different to vehicle controls
- sEPSC frequency and amplitude (dorsal horn neurons): reduced
- time stable in plasma (Stability in rat plasma): at least 4 h
- time stable in plasma [9]: at least 4 h
- allodynia (paw withdrawal threshold) (nerve-injured rats [11]; 30 μg): small reduction of allodynia
- paw withdrawal threshold (nerve-injured rats [11]; 1-10 μg): no effect
- Kb [12]: 3.16 µM
- positive cooperativity with ADO, Log αβ [12, 14]: 0.76 ± 0.25

— PMC8711093 (Nature, 2021)
